Screening results: PubChem BioAssay, several laboratories
This is a sample that favours compounds with a hit; in the whole collection about 2.8% have one here.
NPY-Y1 PAM-ag: potentiates or activates human NPY-Y1 receptor; P25929; NPY-Y1 expressing cells, potentiator/agonist activation; activation, % at 3.6 µM; 220,000 tested, 0.37% active; AID 1304; in the data active means activation above about 33%, passing the limit was not always enough;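 further: cells stimulated with NPY at EC10 then isoproterenol at EC100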
EP2 mod: modulates human prostaglandin E2 receptor EP2 signaling. P43116. EP2-expressing cells, cAMP HTRF FRET, PGE2 co-stimulation. induction, % at 25 µM. 260,000 tested, 0.83% active;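 active means compounds whose cAMP rise, as percent of the full-agonist control response, exceeds 60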;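 further: rat C6 glioma line stably carrying human EP2 under a CMV promoter; the protocol text gives 20 µM as final concentration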
Target sequence (P43116 whole entry, looked up): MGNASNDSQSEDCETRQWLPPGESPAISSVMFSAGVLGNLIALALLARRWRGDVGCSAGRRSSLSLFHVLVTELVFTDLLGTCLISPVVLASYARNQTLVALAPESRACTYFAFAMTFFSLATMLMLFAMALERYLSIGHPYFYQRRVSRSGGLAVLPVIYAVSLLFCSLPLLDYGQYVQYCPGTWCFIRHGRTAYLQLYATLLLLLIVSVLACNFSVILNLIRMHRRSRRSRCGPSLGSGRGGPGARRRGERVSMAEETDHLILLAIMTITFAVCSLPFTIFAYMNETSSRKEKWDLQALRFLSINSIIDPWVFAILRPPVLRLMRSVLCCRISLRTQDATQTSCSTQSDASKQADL
NPY2 pot ag: potentiates or activates human NPY-Y2 receptor | P49146 | cells expressing NPY-Y2, potentiator/agonist read-out | activation, % at 3.6 µM | 220,000 tested, 0.45% active | AID 1359; in the data active means activation above about 27%;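 further: cells stimulated with NPY near EC25 plus isoproterenol at EC100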
Target sequence (P49146 whole entry, looked up): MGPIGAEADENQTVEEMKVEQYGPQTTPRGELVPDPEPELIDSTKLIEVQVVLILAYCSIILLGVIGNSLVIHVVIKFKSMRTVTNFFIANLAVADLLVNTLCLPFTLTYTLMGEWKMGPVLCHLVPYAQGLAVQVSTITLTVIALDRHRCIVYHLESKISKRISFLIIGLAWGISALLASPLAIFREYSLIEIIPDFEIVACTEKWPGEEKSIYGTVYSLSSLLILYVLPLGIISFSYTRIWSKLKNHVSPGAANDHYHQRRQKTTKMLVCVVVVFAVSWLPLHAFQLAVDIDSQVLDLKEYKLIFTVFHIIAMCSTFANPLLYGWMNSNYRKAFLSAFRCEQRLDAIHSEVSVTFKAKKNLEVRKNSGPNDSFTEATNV
NPY-Y2 antag: NPY-Y2 (human) receptor antagonism; inhibition, % at 2.7 µM; P49146; 140,000 tested, 0.99% active; NPY-Y2 expressing cells, antagonist mode; in the data active means inhibition above about 17%
PGE2 EP2 inh: inhibitors of human EP2 prostaglandin E2 receptor. 260,000 tested, 0.52% active. inhibition, % at 25 µM. P43116. C6 glioma cells expressing human EP2, cAMP TR-FRET; cells stimulated with saturating PGE2;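 active means percent inhibition above 40 after rounding to a whole number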;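 further: rat C6 glioma host cells with rolipram phosphodiesterase inhibitor present; the protocol text gives 20 µM as final concentration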
NPY Y1 blocker: NPY-Y1 (human) receptor antagonism; inhibition, % at 3.6 µM; P25929; AID 1040; 200,000 tested, 1% active; HEK293-CNG Y1 cells, membrane potential fluorescence; NPY at EC95, then isoproterenol;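 active means inhibition above the campaign mean inhibition of all tested compounds plus 3 SD, cut at about 20% in these data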
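material = HEK293 cells with Y1 receptor plus CNG channel | also added = NPY 25 nM then isoproterenol 1 µM plus Ro 20-1724 25 µM | schedule = dye 3 h, compound 60 min room temperature, stimulation 45 min | measured by = membrane potential fluorescence | benchmarks = high control isoproterenol alone, low control NPY with isoproterenol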
NPY-Y1 antag ct: counter-screen for NPY-Y2 antagonists: human NPY-Y1 antagonism | cell-based NPY-Y1 antagonism counterscreen | shares compounds with NPY-Y2 antag | 710 tested, 19% active | inhibition, % at 3.6 µM; in the data active means inhibition above about 20%;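 further: cells challenged with NPY then isoproterenol with cAMP sensed through a CNG channel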
NPY2 antag conf: confirmation of human neuropeptide Y receptor Y2 antagonists; shares compounds with NPY-Y2 antag; HEK293 NPY-Y2 CNG channel, membrane potential fluorescence; inhibition, % at 2.8 µM; 710 tested, 32% active;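 active means mean inhibition of triplicate wells above the hit cutoff set in the primary screen, cut at about 17% in these data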
Numbers stand for hits; 0 = inactive; - = no result given.

SMILES | NPY-Y1 PAM-ag | EP2 mod | NPY2 pot ag | NPY-Y2 antag | PGE2 EP2 inh | NPY Y1 blocker | others
CCOc1cc(CN2CCN(C(=O)COc3cccc(C)c3)CC2)ccc1OC | - | 0 | - | - | 0 | -
COc1ccc2c(c[n+](C)c3c4cc5c(cc4ccc23)OCO5)c1OC | - | 0 | - | - | 118 | -
COc1cccc2c1C(=O)c1c(O)c3c(c(O)c1C2=O)C[C@](O)(/C(C)=N/O)C[C@@H]3O[C@@H]1C[C@H](N)[C@@H](O)[C@H](C)O1 | - | 0 | - | - | 46 | -
COc1ccc(OCC(=O)N2CCN(C3CCCCCC3)CC2)cc1 | - | 0 | - | - | 0 | -
O=C(c1ccncc1)N1CCN(C2C3CC4CC(C3)CC2C4)CC1 (stereo not given) | - | 0 | - | - | 0 | -
CC1(C)N=C(N)N=C(N)N1c1cccc(C(=O)Nc2ccc(S(=O)(=O)F)cc2)c1 | - | 0 | - | - | 52 | -
C=C1C(=O)O[C@@H]2C[C@@H](C)[C@@H]3C=CC(=O)[C@@]3(C)[C@@H](OC(=O)CC(=O)O[C@H]3[C@@H]4C(=C)C(=O)O[C@@H]4C[C@@H](C)[C@@H]4C=CC(=O)[C@]43C)[C@H]12 | - | 0 | - | - | 166 | -
C#CCOc1ccc(CN2C3CCC2CC(O)(c2ccc(OC)cc2)C3)cc1OC (stereo not given) | - | 0 | - | - | 0 | -
CCCOc1ccccc1CN1C2CCC1CC(O)(c1nccn1C)C2 (stereo not given) | - | 0 | - | - | 0 | -
CC(C)[C@H]1CN(Cc2ccco2)CCN1C(=O)Cc1ccc(-n2cnnn2)cc1 | - | 0 | - | - | - | -
CNc1ccc2oc(C[C@H]3O[C@@]4(CC[C@H]3C)O[C@H]([C@H](C)C(=O)c3ccc[nH]3)[C@H](C)C[C@H]4C)nc2c1C(=O)O | - | 0 | - | - | 71 | -
C=C1[C@@H](C)[C@H]2[C@H](Cc3ccccc3)NC(=O)[C@]23OC(=O)/C=C/[C@H](O)CCC[C@@H](C)C/C=C/[C@H]3[C@@H]1O | 0 | 0 | 0 | - | 0 | 21
O=C1NC(=O)N(Cc2ccc(F)cc2)C(=O)/C1=C/c1cccs1 | 0 | 0 | 0 | - | 93 | 0
Cc1ccccc1N1C(=O)NC(=O)/C(=C\c2cnn(-c3ccccc3)c2)C1=O | 0 | 0 | 0 | 0 | 51 | 0
COc1cc(CN2C3CCC2CC(O)(c2ccc(F)cc2)C3)ccc1OC(C)C (stereo not given) | - | 0 | - | - | 0 | -
CCn1c(C)cc(/C=C2\C(=O)NC(=O)N(c3ccccc3C)C2=O)c1C | 0 | 0 | 0 | - | 0 | 0
N=C(N)SCc1ccc(Cl)c2ccccc12 (tested in a mixture with another compound) | - | 0 | - | - | 61 | -
CCCOc1c(CN2C3CCC2CC(O)(c2nccn2C)C3)cccc1OC (stereo not given) | - | 0 | - | - | 0 | -
CC[C@]12C=CCN3CC[C@@]4(c5ccc(OC)cc5N(C)C4[C@@](O)(C(=O)OC)[C@@H]1OC(C)=O)[C@@H]32 (stereo not given in full) | - | 0 | - | - | 0 | -
COc1ccc(-c2nc(C)sc2CC(=O)N(CCN(C)C)C2CCCC2)cc1 | - | 0 | - | - | 0 | -
CCOc1ccc(CN2CCNCC2)cc1 | - | 0 | - | - | 0 | -
COc1ccccc1CCNC1CCCC(C)C1 (stereo not given) | 0 | 0 | 0 | 0 | 0 | 0
CCn1ncc(/C=C2/CC3C4CC=C5CC(O)CCC5(C)C4CCC3(C)C2=O)c1C (stereo not given) | 0 | - | 0 | 0 | - | 0
COc1ccc(Cc2nccc3cc(OC)c(OC)cc23)cc1OC | 0 | 0 | 0 | 20 | 0 | 22
O=C1C(=O)c2ccccc2-c2ccccc21 | 0 | 0 | 0 | 40 | 45 | 39
SMILES | NPY-Y1 PAM-ag | EP2 mod | NPY2 pot ag | NPY-Y2 antag | PGE2 EP2 inh | NPY Y1 blocker | others
CCN(CC)C(=O)N[C@H]1C[C@@H]2c3cccc4[nH]cc(c34)C[C@H]2N(C)C1 | 84 | 0 | 72 | 0 | 0 | 0
COc1ccc2c(c1OC)C(=O)O[C@H]2[C@H]1c2cc3c(cc2CCN1C)OCO3 | - | 0 | - | - | 0 | -
Cc1nn(C)c(C)c1/C=C1/CC2C3CC=C4CC(O)CCC4(C)C3CCC2(C)C1=O (stereo not given) | 0 | 0 | 0 | 47 | 0 | 26
CCCCCSc1cc(OC)c(CCN)cc1OC | 53 | 0 | 0 | 0 | 0 | 0
COc1ccc2c(CN3CC=C(c4ccccc4)CC3)cc(=O)oc2c1 | 0 | 0 | 0 | - | 0 | 0
C[N+](C)(C)CC1Cc2ccccc2O1 (stereo not given) | - | 0 | - | - | 0 | -
COc1cc2c(cc1OC)[C@]13CC[N@+]4(C)CC5=CCO[C@@H]6CC(=O)N2[C@@H]1[C@@H]6[C@@H]5C[C@]34O | - | 0 | - | - | 42 | -
CCCCn1c(=O)c(C(=O)NCc2ccncc2)c(O)c2ccccc21 | 0 | 63 | 0 | 0 | 0 | 0
CCCC/C(C)=C/[C@@H](NP(=O)(c1ccccc1)c1ccccc1)c1ccccc1 | 0 | 64 | 0 | 27 | 0 | 0 | NPY-Y1 antag ct=23;NPY2 antag conf=20
CCOc1cccc(C2NCc3ccccc3-n3cccc32)c1O (stereo not given) | 0 | 0 | 0 | 0 | 0 | 0
COc1ccc(C2(O)CC3CCC(C2)N3Cc2cnc(SC)nc2)cc1 (stereo not given) | - | 0 | - | - | 0 | -
NC1(CO)COC(c2cccnc2)OC1 (stereo not given) | - | 0 | - | - | 0 | -
O=C(NC[P+](=O)O)OCc1ccccc1 | 0 | 0 | 0 | 0 | 0 | 0
Cc1ccc(C2=CCN(CC(=O)Nc3ccc4c(c3)OCCO4)CC2)o1 | - | 0 | - | - | - | -
OC12CCCCC1CN(Cc1ccc3ncccc3c1)CC2 (stereo not given) | - | 0 | - | - | 0 | -
CCCCCCCSc1cc(OC)c(CCN(C)C)cc1OC | 0 | 0 | 0 | 0 | 0 | 0
Cc1nc2ccc(NC(=O)CN3CC=C(c4ccc(C)o4)CC3)cc2[nH]1 | - | 0 | - | - | - | -
CCc1nc2ccccc2c(=O)n1-c1ccccc1[N+](=O)[O-] | 0 | 0 | 0 | 0 | 49 | 0
CCC1CCCCN1C(=O)CN1C2CCC1CC(O)(c1nccn1C)C2 (stereo not given) | - | 0 | - | - | - | -
FC(F)(F)c1nc2ccc(SSc3ccc4nc(C(F)(F)F)[nH]c4c3)cc2[nH]1 | - | 0 | - | - | 79 | -
Nc1ccc(S(=O)(=O)c2ccc(NCN3C(=O)NC(=O)C(=O)C3=O)cc2)cc1 | - | 0 | - | - | 44 | -
CN1C[C@H](CNC(=O)OCc2ccccc2)C[C@@H]2c3cccc4c3c(cn4C)C[C@H]21 | 0 | 0 | 0 | 18 | 0 | 0 | NPY-Y1 antag ct=0;NPY2 antag conf=0
Cc1[nH]c2ccc(F)cc2c1CC(=O)N(CCN(C)C)Cc1cccnc1 | - | 0 | - | - | 0 | -
COC(=O)c1c(C)ccc2c(O)c3c(cc12)C(=O)c1c2c(cc(O)c1C3=O)[C@@]1(C)O[C@@](C)(O2)[C@@H](O)[C@H](N(C)C)[C@H]1O | - | 0 | - | - | 42 | -
COc1ccccc1CCNC1CCC(C(C)(C)C)CC1 (stereo not given) | 0 | 0 | 0 | 30 | 0 | 29
